OXTR agonist: activates the human oxytocin receptor; P30559; CHO-OTR cells, Fluo-8 calcium fluorescence; normalized: DMSO 0%, oxytocin 100%; activation, % at 3 µM; 320,000 tested, 0.32% active;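 active means activation above the mean of all tested compounds plus 3 SD, cutoff set per screening run, cut at about 20% in these data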;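 further: peak over basal fluorescence ratio from a 100 s FLIPR kinetic read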
Target sequence (P30559 whole entry, looked up): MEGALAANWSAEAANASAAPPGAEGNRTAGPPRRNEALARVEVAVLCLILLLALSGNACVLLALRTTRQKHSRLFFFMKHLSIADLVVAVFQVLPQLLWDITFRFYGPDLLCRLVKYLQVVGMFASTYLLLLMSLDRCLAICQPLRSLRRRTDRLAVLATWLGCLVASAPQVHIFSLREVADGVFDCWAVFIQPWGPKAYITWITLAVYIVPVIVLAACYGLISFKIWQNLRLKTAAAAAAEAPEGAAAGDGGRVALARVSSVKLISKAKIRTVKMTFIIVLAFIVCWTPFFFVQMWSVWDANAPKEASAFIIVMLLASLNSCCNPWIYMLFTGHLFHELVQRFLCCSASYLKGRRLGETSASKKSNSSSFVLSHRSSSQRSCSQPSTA
TAAR1 ag: human TAAR1 agonism; activation, % at 3 µM; AID 624467; 360,000 tested, 0.99% active; Q96RJ0; CHO RD-HGA16 TAAR1, Fluo-8 calcium fluorescence; vehicle wells 0%, saturating PEA agonist 100%;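 active means activation above the mean activation of all test compounds in the run plus 3 SD, cut at about 38% in these data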
Target sequence (Q96RJ0 whole entry, looked up): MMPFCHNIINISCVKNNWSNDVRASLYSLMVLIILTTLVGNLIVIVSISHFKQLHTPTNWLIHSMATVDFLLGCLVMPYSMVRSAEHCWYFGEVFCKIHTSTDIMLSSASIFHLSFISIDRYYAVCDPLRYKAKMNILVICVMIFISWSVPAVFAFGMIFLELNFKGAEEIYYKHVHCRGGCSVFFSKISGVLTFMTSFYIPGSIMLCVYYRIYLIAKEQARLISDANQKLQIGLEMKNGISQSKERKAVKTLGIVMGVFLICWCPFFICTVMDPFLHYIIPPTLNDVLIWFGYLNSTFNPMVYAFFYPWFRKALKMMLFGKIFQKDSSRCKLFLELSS
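Test system: RD-HGA16 (CHO) cells co-expressing Gα16 and hTAAR1 / Benchmarks: DMSO vehicle as 0%, PEA at EC100 as 100% / Repeats: no replicates (n 1) / Measure: % activation from peak over basal fluorescence ratio, DMSO-to-PEA scaled / Timing: 17-24 h plating, Fluo-8 75 min 37 °C, 30 min RT / Technique: kinetic Fluo-8 calcium fluorescence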
V1aR counter: V1a receptor agonism, counter-screen for OXTR agonists; P37288; CHO-V1R cells, Fluo-8 calcium fluorescence, agonist mode; 0% DMSO, 100% 3 nM vasopressin; activation, % at 3 µM; 320,000 tested, 0.25% active;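 active means activation above the mean activation of all tested compounds plus 3 SD, per screening run, cut at about 20% in these data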;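 further: signal is peak over basal fluorescence ratio across a 100 second FLIPR read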
TAAR1 antagonist: antagonists of human TAAR1. Q96RJ0. CHO RD-HGA16 TAAR1, Fluo-8 calcium fluorescence, antagonist. inhibition, % at 3 µM. 360,000 tested, 1.5% active;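 active means inhibition above a per-plate cutoff, the mean inhibition of test compounds on that plate plus 3 SD, cut at about 49% in these data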;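 further: 0% = DMSO plus EC80 beta-PEA response and 100% = DMSO alone without agonist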
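System: CHO RD-HGA16 cells bearing hTAAR1. Reagent: EC80 β-phenethylamine stimulus. Schedule: seeding 17-24 h prior, 75-min 37 °C, 30-min RT dye loading. Signal: Fluo-8 intracellular calcium dye fluorescence, real-time kinetic reads. Read-out: % inhibition from peak post-agonist over basal fluorescence ratio. Benchmarks: vehicle wells and EC80 agonist wells. Replicates: n of 1.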
OXTR potentiator: potentiates the human oxytocin receptor response; P30559; CHO-OTR cells, Fluo-8 calcium fluorescence, potentiator mode; 0% = oxytocin EC15, 100% = EC100; activation, % at 3 µM; 320,000 tested, 0.061% active; AID 2445;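 active means activation above that plate's cutoff, the mean activation of tested compounds plus 3 SD, cut at about 6.6% in these data, passing the limit was not always enough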;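 further: 100% uses oxytocin at 75 nM as the full agonist control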
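Measured by – Fluo-8 calcium dye fluorescence · Test system – human OTR in CHO cells · Dosing – one concentration, 3.0 µM compound · Controls – EC15 oxytocin alone as 0%, 75 nM oxytocin as 100% · Evaluation – normalized max/min fluorescence ratio, % activation · Timing – 6 min pre-incubation, 100 s read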
TAAR1 ag confirm: human TAAR1 agonism, confirmed. activation, % at 3 µM. CHO RD-HGA16 TAAR1, Fluo-8 calcium fluorescence; scaled: DMSO 0%, maximal phenethylamine 100%. shares compounds with TAAR1 ag. AID 651783. 2,400 tested, 82% active;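 active means activation above a cutoff set at the run's mean compound activation plus 3 SD, cut at about 39% in these data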
Ga16 ag counter: nonselective agonism, TAAR1 counter-screen; shares compounds with TAAR1 ag; CHO-Ga16 parental, Fluo-8 calcium fluorescence; normalized to maximal ATP response, DMSO zero; activation, % at 3 µM; 2,400 tested, 50% active;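 active means activation above the run cutoff, the mean activation over all tested wells plus 3 SD, cut at about 12% in these data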;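 further: 0% = DMSO wells and 100% = maximal ATP response on the peak over basal ratio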
TAAR1 desens: human TAAR1 agonist that also desensitizes the receptor | shares compounds with TAAR1 ag | CHO RD-HGA16 hTAAR1, Fluo-8 calcium, beta-PEA response inhibition | inhibition, % at 3 µM | 2,400 tested, 46% active;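 active means inhibition above the run cutoff, the mean inhibition of all test compounds plus 3 SD, cut at about 49% in these data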;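 further: beta-PEA stimulus applied at its EC80; loss of beta-PEA calcium signal after compound pretreatment read as receptor desensitization; 0% = DMSO with beta-PEA at EC80 and 100% = DMSO alone without agonist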
Ga16 nonsel ant: nonselective Ga16 antagonist in TAAR1 agonist counter-screen; shares compounds with TAAR1 ag; CHO-Ga16 ATP-induced calcium, Fluo-8 fluorescence; inhibition, % at 3 µM; 2,400 tested, 39% active; AID 651952;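 active means inhibition above the plate's mean compound inhibition plus 3 SD, computed per plate, cut at about 22% in these data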;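 further: 0% = EC80 ATP with DMSO and 100% = DMSO wells without ATP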
* hit, by the source's call; nt = not tested or not shown. Rows were chosen to be rich in hits. Some 2.3% of all compounds tested hit in one or more screens of this group.

SMILES	OXTR agonist	TAAR1 ag	V1aR counter	TAAR1 antagonist	OXTR potentiator	TAAR1 ag confirm	Ga16 ag counter	TAAR1 desens	Ga16 nonsel ant
O=C1c2cccc(OCC(=O)N3CCCc4ccccc43)c2CCN1Cc1ccccc1	2.3	9.2	2.8	3.9	-1.4	nt	nt	nt	nt
CC1=C(C)CS(=O)N(S(=O)(=O)c2ccc(Cl)cc2)C1 (configuration not stated)	2.1	76.6*	6.2	35.8	-7.0	77.2*	54.2*	25.8	15.4
COc1ccc(N2C(=O)c3[nH]nc(-c4ccccc4)c3C2c2ccc(F)cc2)cc1 (configuration not stated)	nt	34.6	nt	-21.6	nt	nt	nt	nt	nt
CC(=O)c1ccc(NC(=O)C2C3C=CC(C3=C(c3ccccc3)c3ccccc3)C2C(=O)O)cc1 (configuration not stated)	0.2	74.6*	-0.1	-8.9	-12.6	101.6*	71.3*	16.6	3.5
Cc1sc2ncnc(N3CCC(C(=O)Nc4ccc(Cl)c(Cl)c4)CC3)c2c1C	0.0	15.9	0.6	23.7	-7.7	nt	nt	nt	nt
CCN(c1ccccc1)S(=O)(=O)c1ccc(C(=O)NCC(c2ccccc2OC)N2CCCC2)cc1 (configuration not stated)	nt	45.7*	nt	15.1	nt	59.6*	12.6*	25.8	24.7*
CN(C)c1ccc(S(=O)(=O)NCC(=O)NCc2ccccc2)cc1[N+](=O)[O-]	-1.0	78.9*	1.0	47.5	-15.5	11.9	3.5	-0.4	-5.9
Cc1ccc(-c2nnn(CC(=O)NCCc3ccc4c(c3)OCO4)n2)cc1	0.0	77.7*	-0.3	67.3*	-5.6	47.4*	10.3	22.6	16.0
Cc1c(C(=O)Nc2ccc(F)cc2)oc2ccc(S(=O)(=O)N3CCCC3)cc12	1.1	1.9	2.1	14.9	-7.0	nt	nt	nt	nt
COc1cc(N=c2ssnc2Cl)c(OC)cc1Cl	-0.4	58.6*	5.2	29.0	-1.8	49.1*	38.1*	33.6	32.8*
COC(=O)[C@]12C[C@H](CC(=O)NCc3ccc(OC)c(OC)c3)C(=O)N(Cc3ccccc3)C1=C[C@H](C1CCCC1)O[C@@H]2C	nt	-1.4	nt	-24.4	nt	nt	nt	nt	nt
CC(C)(C)OC(=O)[C@H](Cc1ccccc1)NC(=O)c1nc[nH]c1C(=O)NCC(=O)OCc1ccccc1	-1.0	2.7	-0.4	35.2	-13.1	nt	nt	nt	nt
O=C(COC(=O)/C=C/c1cccs1)Nc1ccc(Cl)cc1F	-1.6	59.0*	-0.5	73.6*	2.5	29.5	3.5	21.2	8.6
OC(c1ccccc1)(c1ccccc1)C1CCN(CCCOc2ccc(-c3cccnc3)cc2)CC1	nt	53.3*	nt	37.2	nt	32.7	20.9*	29.6	28.6*
O=C(Nc1ccccc1F)c1ccc(CNS(=O)(=O)c2cccc(C(F)(F)F)c2)cc1	0.8	46.3*	2.4	39.6	-15.4	29.0	16.4*	25.5	17.5
CCn1c(/C=C/N(C(C)=O)c2ccccc2)[n+](CC)c2ccc(Cl)cc21	1.3	2.7	0.8	6.7	-5.1	nt	nt	nt	nt
CC(O)[C@H]1CNCCN1CCc1cccc(F)c1 (some centres not stated)	0.0	73.6*	1.6	5.3	-0.6	67.0*	-0.5	10.2	6.4
O=C(Cc1ccccc1)NC(=S)Nc1cccc(C(F)(F)F)c1	7.9	55.5*	11.9	43.1	-11.5	33.2	14.5*	38.3	17.9
CCOC(=O)N1CCN(C(=O)C[C@H]2C[C@@]3(C(=O)OC)C(=C[C@H](C(C)(C)C)O[C@@H]3C)N(Cc3ccccc3)C2=O)CC1	nt	-0.6	nt	-2.7	nt	nt	nt	nt	nt
CC(=O)Nc1cccc(C(=O)N/N=C/c2ccc(F)cc2)c1	0.7	0.9	0.6	4.4	-0.1	nt	nt	nt	nt
NC(=Nc1ccccc1)Nc1ccccc1	10.6	87.5*	10.0	78.6*	-24.5	117.6*	83.1*	94.3*	67.0*
NC(COCc1ccccc1)c1csc(Nc2cc(Oc3ccccc3)ncn2)n1 (configuration not stated)	nt	24.1	nt	28.9	nt	nt	nt	nt	nt
O=C(N[C@H](C(=O)N1CCC[C@H]1C(=O)NCCc1ccccc1Cl)C1CCCCC1)c1cccs1	nt	nt	nt	nt	nt	nt	4.2	nt	11.2
O=[N+]([O-])c1cc(Cl)c2cccnc2c1O	18.6	44.0*	1.8	7.2	-6.8	5.9	10.3	5.2	5.5
O=S(=O)(Nc1ccc(S(=O)(=O)Nc2cccc3ccccc23)cc1)c1ccccc1	5.0	41.3*	6.4	12.4	-21.2	40.5*	11.3	23.6	16.5
SMILES	OXTR agonist	TAAR1 ag	V1aR counter	TAAR1 antagonist	OXTR potentiator	TAAR1 ag confirm	Ga16 ag counter	TAAR1 desens	Ga16 nonsel ant
O=C(CSc1nnc(-c2ccc(Br)cc2)o1)Nc1cccc(C(=O)O)c1	0.2	0.0	0.9	-10.8	0.8	nt	nt	nt	nt
O=C(NCc1ccccc1)[C@@H]1CCCN1C(=O)[C@H]1CCCN1C(=O)c1cccc2ccccc12	nt	-0.8	nt	-1.1	nt	nt	nt	nt	nt
COc1ccc(S(=O)(=O)N2CCCCC2)cc1NC(=O)CCNC(=O)c1ccc(Br)cc1	-1.1	2.3	-0.9	-3.2	-10.4	nt	nt	nt	nt
O=C(NCCc1ccccc1)C1CCN(C(=O)c2ccc([N+](=O)[O-])cc2)CC1	0.1	nt	0.9	nt	-5.8	nt	4.9	nt	0.2
Oc1ccc(C=NCC2COc3ccccc3O2)cc1 (configuration not stated)	0.2	nt	0.8	nt	-1.1	nt	3.7	nt	3.5
CCOC(=O)/C(C#N)=C/C=C1/C=CC=CN1C	1.3	3.0	1.8	-14.0	-6.0	nt	nt	nt	nt
COC(=O)c1cnc(Nc2nc(C(N)Cc3ccccc3)cs2)nc1C(F)(F)F (configuration not stated)	nt	63.5*	nt	43.2	nt	50.0*	26.9*	30.9	23.4*

Source: PubChem BioAssay
